These results are taken from PMC4278532 (Environmental Toxicology and Chemistry / Setac, 2014).

The target of data set [1] is T1, human aryl hydrocarbon receptor (AhR) (Homo sapiens, UniProt P35869). Conditions: cited from earlier work.
The target of data set [2] is T1, human aryl hydrocarbon receptor (AhR). Put plainly: Yeast bioassay. The data set is classed as cell-based. Conditions: for concentration at which the bioassay response showed signs of saturation: Figure 3. The method, boiled down: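 Engineered S. cerevisiae YCM3 (W303a-derived) carries chromosomal full-length human AhR/ARNT under the galactose promoter and a 5×XRE-LacZ plasmid. Kept in glucose medium, diluted to A600 0.04 in 2% galactose medium, exposed 18 h at 30 °C (1% DMSO vehicle). ONPG assay pH 7.0, ~5 min, 37 °C, Na2CO3 stop. A405 normalized to A600, % of 1 µM β-naphthoflavone. Two-parameter fit; n = 4, ≥3 experiments.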

The subject of the next data set is YCM3 yeast cells. Put plainly: Toxicity to the yeast cells. The data set is classed as cell-based, Saccharomyces cerevisiae. Conditions: for concentrations toxic to the yeast cells: 18 h, precluded data collection; for toxicity to the yeast cells: compared with 2-MP, 3-MP, 4-MP, tested up to 100 µM.
A further data set has as its system AhR. The settings on record: cited from earlier work.

T1 sequence (P35869 11-848): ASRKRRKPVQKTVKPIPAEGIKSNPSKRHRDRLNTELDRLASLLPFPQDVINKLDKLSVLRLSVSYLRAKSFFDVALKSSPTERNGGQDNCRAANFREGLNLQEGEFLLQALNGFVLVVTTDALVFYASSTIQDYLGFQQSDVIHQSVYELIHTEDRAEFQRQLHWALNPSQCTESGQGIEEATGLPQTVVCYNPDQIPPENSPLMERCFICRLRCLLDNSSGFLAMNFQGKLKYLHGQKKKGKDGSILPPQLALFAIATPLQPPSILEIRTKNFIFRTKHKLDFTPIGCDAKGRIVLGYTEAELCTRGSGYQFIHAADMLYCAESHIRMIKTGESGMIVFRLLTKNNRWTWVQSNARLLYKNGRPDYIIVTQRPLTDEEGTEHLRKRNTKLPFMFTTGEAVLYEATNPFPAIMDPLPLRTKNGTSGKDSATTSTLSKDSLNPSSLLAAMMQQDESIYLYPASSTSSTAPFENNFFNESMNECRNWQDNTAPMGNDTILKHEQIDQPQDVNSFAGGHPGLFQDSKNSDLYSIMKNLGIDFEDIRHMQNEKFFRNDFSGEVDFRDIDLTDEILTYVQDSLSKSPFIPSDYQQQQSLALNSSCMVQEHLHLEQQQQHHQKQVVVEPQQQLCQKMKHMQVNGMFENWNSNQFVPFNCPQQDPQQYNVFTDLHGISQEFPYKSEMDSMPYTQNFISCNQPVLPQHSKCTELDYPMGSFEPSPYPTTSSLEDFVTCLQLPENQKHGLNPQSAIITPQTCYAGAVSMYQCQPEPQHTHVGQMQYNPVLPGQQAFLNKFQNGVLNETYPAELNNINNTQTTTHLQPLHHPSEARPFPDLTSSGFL
T1 sequence (P27540 whole entry partner): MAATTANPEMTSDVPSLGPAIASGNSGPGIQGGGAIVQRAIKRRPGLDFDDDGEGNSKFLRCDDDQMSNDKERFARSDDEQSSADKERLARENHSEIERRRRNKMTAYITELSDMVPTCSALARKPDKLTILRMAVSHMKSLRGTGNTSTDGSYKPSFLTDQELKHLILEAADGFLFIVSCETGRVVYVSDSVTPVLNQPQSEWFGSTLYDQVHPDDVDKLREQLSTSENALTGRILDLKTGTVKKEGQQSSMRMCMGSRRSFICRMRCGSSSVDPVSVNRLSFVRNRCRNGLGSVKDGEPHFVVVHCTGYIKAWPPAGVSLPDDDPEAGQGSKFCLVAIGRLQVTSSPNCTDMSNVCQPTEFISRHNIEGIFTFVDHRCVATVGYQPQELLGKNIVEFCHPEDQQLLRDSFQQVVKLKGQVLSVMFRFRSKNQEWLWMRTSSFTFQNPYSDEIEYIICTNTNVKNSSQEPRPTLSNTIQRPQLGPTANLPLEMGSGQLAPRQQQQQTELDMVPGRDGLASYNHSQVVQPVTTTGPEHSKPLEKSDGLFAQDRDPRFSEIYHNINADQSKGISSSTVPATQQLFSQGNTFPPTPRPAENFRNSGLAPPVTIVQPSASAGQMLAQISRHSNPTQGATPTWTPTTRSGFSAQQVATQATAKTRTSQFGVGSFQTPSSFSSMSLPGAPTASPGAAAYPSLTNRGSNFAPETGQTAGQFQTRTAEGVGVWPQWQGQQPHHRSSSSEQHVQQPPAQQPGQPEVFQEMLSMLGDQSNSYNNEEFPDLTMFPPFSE

As for `c1ccc2c(c1)cc1ccc3cccc4ccc2c1c34` [benzo[a]pyrene], the “activity in this yeast bioassay” value in data set [1] is recorded as “very potent activator”.
With `Cc1ccc2ccc3ccc(C)cc3c2c1` [3,6-DMP, 3,6-dimethylphenanthrene], the “signal in the bioassay relative to that produced by phenanthrene and the monomethylated derivatives” value in data set [2] is given as “approximately 50%”.
Consider `Cc1ccc2c(ccc3ccccc32)c1` [2-MP, 2-methylphenanthrene], for which the “concentrations toxic to the yeast cells” value with YCM3 yeast cells is “above 50 µM”. Besides, the “AhR activation in a rat liver system” value in the data set on AhR is on record as “stronger than 9-MP”.
With `Cc1ccc2ccc3ccccc3c2c1` [3-MP, 3-methylphenanthrene], the “concentrations toxic to the yeast cells” value in the data set with YCM3 yeast cells is listed as “above 50 µM”. For the same compound, the “AhR activation in a rat liver system” value in the data set with AhR is reported as “stronger than 9-MP”.
On to `Cc1cccc2ccc3ccccc3c12` [4-MP, 4-methylphenanthrene], for which the “concentrations toxic to the yeast cells” value in the data set with YCM3 yeast cells is “above 50 µM”.
On to `c1ccc2c(c1)ccc1ccccc12` [Phenanthrene, phenanthrene, reference compound], for which the “toxicity to the yeast cells” value with YCM3 yeast cells was “less toxic to the yeast cells”. In addition, the “concentration at which the bioassay response showed signs of saturation” value (shortened to “concentration … of saturation”) in data set [2] is 100 µM.
Regarding `Cc1cccc2c1ccc1ccccc12` [1-MP, 1-methylphenanthrene], in data set [2], the “concentration … of saturation” value was determined as 30 µM. The “AhR activation in a rat liver system” value in the data set on AhR was “stronger than 9-MP”.
In the case of `Cc1cc2ccccc2c2ccccc12` [9-MP, 9-methylphenanthrene], the “toxicity to the yeast cells” value in the data set on YCM3 yeast cells is listed as “less toxic to the yeast cells”. Further, in data set [2], the “concentration … of saturation” value came to 100 µM.
On to `O=c1cc(-c2ccccc2)oc2ccc3ccccc3c12` [β-NF, β-naphthoflavone], for which the “AhR agonism” value in data set [1] (positive control) was “strong agonist”.
